We go through 17 compounds from ChEMBL document CHEMBL1759833, “Synthesis and biological evaluation of some 4-functionalized-pyrazoles as antimicrobial agents” (2011).

What all share (assay type): functional
The test system of assay [1] is Bacillus subtilis. Kind of assay: Antibacterial activity against Bacillus subtilis MTCC 121 for 24 hrs by agar diffusion method. The method, boiled down:
(§1)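 Agar well diffusion on Mueller Hinton agar plates swabbed with bacterial suspension of approx. 1.5 × 10⁸ cfu/mL. 8 mm wells were loaded with compound at 4.0 mg/mL in DMSO. Plates were incubated 37 °C for 24 h. Read-out was inhibition zone diameter in mm, including the 8 mm well, as mean of three replicates. Controls were DMSO (negative) and ciprofloxacin (positive).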
Background: A growth-free zone around the sample is the usual read-out of agar diffusion tests.

A further assay concerns Aspergillus niger. Kind of assay: Antifungal activity against Aspergillus niger MTCC 282 assessed as inhibition of mycelial growth for 7 days by poisoned food method. The method, boiled down: (§2)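 Poisoned food method. Compound at 4.0 mg/mL in DMSO was mixed into agar, poured and solidified at room temperature. Each plate was inoculated centrally with an 8 mm plug from an actively growing colony and incubated at 25 °C for 7 days. Colony diameter was converted to percent mycelial inhibition, in triplicate. Controls were DMSO (negative) and fluconazole (positive).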

The test system of assay [2] is Bacillus subtilis. Kind of assay: Antibacterial activity against Bacillus subtilis MTCC 121 for 24 hrs by macrodilution method. As to conditions: MTCC 121, 24 h. The method, boiled down:
(§3)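 MIC by NCCLS macrodilution tube method. Tubes were inoculated with bacteria at 1.5 × 10⁸ cfu/mL and incubated at 37 °C for 24 h. Turbidity was scored visually. Ciprofloxacin served as control.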

Assay [3] concerns Staphylococcus aureus. Kind of assay: Antibacterial activity against Staphylococcus aureus MTCC 96 for 24 hrs by agar diffusion method. Summed up: as §1
In assay [4] the test system is Staphylococcus aureus. Kind of assay: Antibacterial activity against Staphylococcus aureus MTCC 96 for 24 hrs by macrodilution method. As to conditions: MTCC 96, 24 h. The method, boiled down: as §3
A further assay has as its system Aspergillus flavus. Kind of assay: Antifungal activity against Aspergillus flavus MTCC 871 assessed as inhibition of mycelial growth for 7 days by poisoned food method. Summed up: as §2

Converted amounts (≈) assume the structure as drawn.

Usually MIC stands for the lowest concentration that inhibits growth of the organism. With `NS(=O)(=O)c1ccc(-n2cc(C(=O)O)c(-c3ccccc3)n2)cc1`, the “diameter of the inhibition zone (DIZ)” value in the assay with Bacillus subtilis [1] was 16.6 mm; with Staphylococcus aureus [3], 15.3 mm. Moreover, the entries for the “inhibition (INH)” value in the assay on Aspergillus niger and in the assay with Aspergillus flavus were 50% and 55.5%, respectively. Further, the MIC against Bacillus subtilis [2] and in the assay on Staphylococcus aureus [4] was 128 µg/mL (≈ 373 µM) each time.
Turning to `Cc1ccc(-c2nn(-c3ccc(S(N)(=O)=O)cc3)cc2C(=O)O)cc1`, the “diameter of the inhibition zone (DIZ)” value is reported as 17.3 mm in the assay on Bacillus subtilis [1] and 14.6 mm with Staphylococcus aureus [3]. The “inhibition (INH)” value is listed as 46.6% with Aspergillus niger and 51.1% with Aspergillus flavus. Moreover, the MIC against Bacillus subtilis [2] was 64 µg/mL (≈ 179 µM); in the assay on Staphylococcus aureus [4], greater than 128 µg/mL.
On to `COc1ccc(-c2nn(-c3ccc(S(N)(=O)=O)cc3)cc2C(=O)O)cc1`, for which the “diameter of the inhibition zone (DIZ)” value with Bacillus subtilis [1] came out at 17 mm; in the assay on Staphylococcus aureus [3], 15.6 mm. Also, the “inhibition (INH)” value with Aspergillus niger and in the assay with Aspergillus flavus was 44.4% throughout. Also, the MIC was found to be 64 µg/mL (≈ 171 µM) against Bacillus subtilis [2] and 128 µg/mL (≈ 343 µM) against Staphylococcus aureus [4].
`NS(=O)(=O)c1ccc(-n2cc(C(=O)O)c(-c3ccc(F)cc3)n2)cc1`: the “diameter of the inhibition zone (DIZ)” value in the assay with Bacillus subtilis [1] was 18.6 mm; in the assay on Staphylococcus aureus [3], 15 mm. Moreover, the “inhibition (INH)” value in the assay on Aspergillus niger turned out to be 52.5%; in the assay with Aspergillus flavus, 48.8%. The MIC with Bacillus subtilis [2] was found to be 64 µg/mL (≈ 177 µM); with Staphylococcus aureus [4], 128 µg/mL (≈ 354 µM).
For `NS(=O)(=O)c1ccc(-n2cc(C(=O)O)c(-c3ccc(Cl)cc3)n2)cc1`, the entries for the “diameter of the inhibition zone (DIZ)” value with Bacillus subtilis [1] and in the assay on Staphylococcus aureus [3] were 21.6 mm and 18.6 mm, respectively. The “inhibition (INH)” value in the assay on Aspergillus niger is recorded as 45.5%; in the assay with Aspergillus flavus, 44.4%. For the same compound, the MIC came out at 32 µg/mL (≈ 84.7 µM) against Bacillus subtilis [2] and 64 µg/mL (≈ 169 µM) against Staphylococcus aureus [4].
On to `NC(=S)c1cn(-c2ccc(S(N)(=O)=O)cc2)nc1-c1ccc(F)cc1`, for which the “diameter of the inhibition zone (DIZ)” value in the assay with Bacillus subtilis [1] stood at 15.3 mm; with Staphylococcus aureus [3], 17.6 mm. The “inhibition (INH)” value in the assay on Aspergillus niger worked out at 44.4%; with Aspergillus flavus, 61.1%. The MIC in the assay with Bacillus subtilis [2] was 128 µg/mL (≈ 340 µM); against Staphylococcus aureus [4] it was 64 µg/mL (≈ 170 µM).
For `NC(=S)c1cn(-c2ccc(S(N)(=O)=O)cc2)nc1-c1ccc(Cl)cc1`, the entries for the “diameter of the inhibition zone (DIZ)” value in the assay on Bacillus subtilis [1] and with Staphylococcus aureus [3] were 14.6 mm and 18.3 mm, respectively. In addition, the “inhibition (INH)” value is 50% in the assay on Aspergillus niger and 52.5% in the assay on Aspergillus flavus. The MIC in the assay with Bacillus subtilis [2] was greater than 128 µg/mL; against Staphylococcus aureus [4], 64 µg/mL (≈ 163 µM).
On to `NC(=S)c1cn(-c2ccc(S(N)(=O)=O)cc2)nc1-c1ccc(Br)cc1`, for which the figures for the “diameter of the inhibition zone (DIZ)” value in the assay on Bacillus subtilis [1] and with Staphylococcus aureus [3] were 18.3 mm and 21.6 mm, respectively. In addition, the “inhibition (INH)” value in the assay with Aspergillus niger was 44.4%; with Aspergillus flavus, 51.1%. The values for the MIC with Bacillus subtilis [2] and with Staphylococcus aureus [4] were 64 µg/mL (≈ 146 µM) and 32 µg/mL (≈ 73.2 µM), respectively.
Take `NC(=S)c1cn(-c2ccc(S(N)(=O)=O)cc2)nc1-c1cccs1`: the “diameter of the inhibition zone (DIZ)” value in the assay with Bacillus subtilis [1] turned out to be 17.6 mm; with Staphylococcus aureus [3] it was 20.3 mm. Besides, the entries for the “inhibition (INH)” value in the assay with Aspergillus niger and in the assay on Aspergillus flavus were 61.1% and 55.5%, respectively. Moreover, the MIC in the assay with Bacillus subtilis [2] and in the assay with Staphylococcus aureus [4] was 64 µg/mL (≈ 176 µM) in each case.
On to `NS(=O)(=O)c1ccc(-n2cc(C(=O)O)c(-c3ccc(Br)cc3)n2)cc1`, for which the figures for the “diameter of the inhibition zone (DIZ)” value with Bacillus subtilis [1] and in the assay on Staphylococcus aureus [3] were 14.3 mm and 15.6 mm, respectively. Besides, the “inhibition (INH)” value in the assay with Aspergillus niger is on record as 51.1%; in the assay on Aspergillus flavus, 45.5%. Also, the figures for the MIC in the assay on Bacillus subtilis [2] and with Staphylococcus aureus [4] were greater than 128 µg/mL and 128 µg/mL (≈ 303 µM), respectively.
For the compound `NS(=O)(=O)c1ccc(-n2cc(C(=O)O)c(-c3ccc([N+](=O)[O-])cc3)n2)cc1`, the “diameter of the inhibition zone (DIZ)” value is reported as 15 mm in the assay with Bacillus subtilis [1] and 14.6 mm in the assay with Staphylococcus aureus [3]. The “inhibition (INH)” value in the assay on Aspergillus niger turned out to be 61.1%; in the assay on Aspergillus flavus, 57.7%. Moreover, the MIC in the assay with Bacillus subtilis [2] was 128 µg/mL (≈ 330 µM); in the assay with Staphylococcus aureus [4] it was greater than 128 µg/mL.
With `NS(=O)(=O)c1ccc(-n2cc(C(=O)O)c(-c3cccs3)n2)cc1`, the results for the “diameter of the inhibition zone (DIZ)” value in the assay on Bacillus subtilis [1] and with Staphylococcus aureus [3] were 15.6 mm and 18.6 mm, respectively. Besides, the “inhibition (INH)” value in the assay on Aspergillus niger was 57.7%; in the assay on Aspergillus flavus it was 55.5%. Further, the MIC in the assay with Bacillus subtilis [2] stood at 128 µg/mL (≈ 366 µM); in the assay on Staphylococcus aureus [4], 64 µg/mL (≈ 183 µM).
With `NC(=S)c1cn(-c2ccc(S(N)(=O)=O)cc2)nc1-c1ccccc1`, the “diameter of the inhibition zone (DIZ)” value was 15 mm in the assay on Bacillus subtilis [1] and 15.3 mm with Staphylococcus aureus [3]. The “inhibition (INH)” value in the assay on Aspergillus niger is listed as 50%; with Aspergillus flavus, 53.3%. Besides, the MIC in the assay on Bacillus subtilis [2] and against Staphylococcus aureus [4] was 128 µg/mL (≈ 357 µM) each time.
Turning to `Cc1ccc(-c2nn(-c3ccc(S(N)(=O)=O)cc3)cc2C(N)=S)cc1`, the “diameter of the inhibition zone (DIZ)” value in the assay with Bacillus subtilis [1] is 16.3 mm; in the assay with Staphylococcus aureus [3] it was 21.6 mm. Further, the “inhibition (INH)” value in the assay with Aspergillus niger is listed as 44.4%; in the assay with Aspergillus flavus, 51.1%. Further, the figures for the MIC in the assay on Bacillus subtilis [2] and in the assay on Staphylococcus aureus [4] were 128 µg/mL (≈ 344 µM) and 32 µg/mL (≈ 85.9 µM), respectively.
Turning to `COc1ccc(-c2nn(-c3ccc(S(N)(=O)=O)cc3)cc2C(N)=S)cc1`, the “diameter of the inhibition zone (DIZ)” value was 15.6 mm with Bacillus subtilis [1] and 16.6 mm in the assay on Staphylococcus aureus [3]. Moreover, the “inhibition (INH)” value in the assay with Aspergillus niger stood at 55.5%; with Aspergillus flavus it was 57.7%. The MIC in the assay with Bacillus subtilis [2] and against Staphylococcus aureus [4] was 128 µg/mL (≈ 329 µM) each time.
Consider `O=C(O)c1cn(C2CC2)c2cc(N3CCNCC3)c(F)cc2c1=O` [CIPROFLOXACIN], for which the “diameter of the inhibition zone (DIZ)” value is recorded as 26.3 mm in the assay on Bacillus subtilis [1] and 27.6 mm with Staphylococcus aureus [3]. The MIC in the assay with Bacillus subtilis [2] and in the assay with Staphylococcus aureus [4] was 5 µg/mL (≈ 15.1 µM) in each case.
`OC(Cn1cncn1)(Cn1cncn1)c1ccc(F)cc1F` [FLUCONAZOLE]: the “inhibition (INH)” value in the assay on Aspergillus niger was determined as 75.3%; with Aspergillus flavus, 74.6%.
